Assay [1] has as its system IGROV-1. The assay is described as follows: In vitro antiproliferative activity against human IGROV ovarian cell line. Format: functional. In a few lines: (§1)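 SRB colorimetric growth assay. Cells seeded at 5×10^3 per well in RPMI and left to attach in drug-free medium for 18 h. Compounds were then added in DMSO/H2O 3:7 and exposed for 72 h. Cells were fixed with cold 50% TCA for 60 min at 4 °C and stained with 0.4% SRB for 10 min. Bound dye was solubilized in Tris and OD read at 490 nm. GI50 was derived from control, test and time-zero OD. Triplicate; values above 10 μM were scored NS.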

In assay [2] the test system is HT-29. The assay is described as follows: In vitro antiproliferative activity against human HT-29 colon cell line. The class given is functional. In a few lines:
as §1

Assay [3] relates to LNCaP. The assay is described as follows: In vitro antiproliferative activity against human LN-caP prostate cell line. The class given is functional. Put shortly: as §1
Assay [4] concerns HeLa. The assay is described as follows: In vitro antiproliferative activity against human HeLa cervix cell line. The class given is functional. Put shortly:
as §1

For assay [5], the system named is DU-145. The assay is described as follows: In vitro antiproliferative activity against human DU-145 prostate cell line. Format: functional. Put shortly: as §1
In assay [6] the test system is HeLa. The assay is described as follows: In vitro antiproliferative activity against human HeLa-APL cervix cell line. The class given is functional. In a few lines:
as §1

For assay [7], the system named is IGROV-1. The assay is described as follows: In vitro antiproliferative activity against human IGROV-ET ovarian cell line; NS = Not significant. Format: functional, cell-based. Put shortly:
as §1

Assay [8] deals with SK-BR-3. The assay is described as follows: In vitro antiproliferative activity against human SK-BR-3 breast cell line. Format: functional. Put shortly: as §1
For assay [9], the system named is LoVo. The assay is described as follows: In vitro antiproliferative activity against human LOVO colon cell line. Format: functional. In a few lines: as §1
The subject of assay [10] is PANC-1. The assay is described as follows: In vitro antiproliferative activity against human PANC-1 pancreas cell line. Format: functional. In a few lines: as §1
Assay [11] relates to LoVo. The assay is described as follows: In vitro antiproliferative activity against human LOVO-DOX colon cell line; NS = Not significant. Format: functional, cell-based. In a few lines:
as §1

Assay [12] has as its system A549. The assay is described as follows: In vitro antiproliferative activity against human A-549 NSCL cell line. Format: functional. In a few lines:
as §1

The subject of assay [13] is SK-MEL-28. The assay is described as follows: In vitro antiproliferative activity against human MEL-28 melanoma cell line. Format: functional. Put shortly:
as §1

Assay [14] concerns K562. The assay is described as follows: In vitro antiproliferative activity against human K-562 cell line. Format: functional. In a few lines:
as §1

Assay [15] has as its system LoVo. The assay is described as follows: In vitro antiproliferative activity against human LOVO-DOX colon cell line. The class given is functional. Put shortly:
as §1

The subject of assay [16] is IGROV-1. The assay is described as follows: In vitro antiproliferative activity against human IGROV-ET ovarian cell line. The class given is functional. Put shortly:
as §1

In assay [17] the test system is HeLa. The assay is described as follows: In vitro antiproliferative activity against human HeLa-APL cervix cell line; NS = Not significant. The class given is functional, cell-based. In a few lines: as §1
Assay [18] has as its system A549. The assay is described as follows: In vitro antiproliferative activity against human A-549 NSCL cell line; NS = Not significant. The class given is functional, cell-based. In a few lines:
as §1

Assay [19] concerns PANC-1. The assay is described as follows: In vitro antiproliferative activity against human PANC-1 pancreas cell line; NS = Not significant. The class given is functional, cell-based. In a few lines: as §1
The subject of assay [20] is HT-29. The assay is described as follows: In vitro antiproliferative activity against human HT-29 colon cell line; NS = Not significant. Format: functional, cell-based. Put shortly: as §1
In assay [21] the test system is DU-145. The assay is described as follows: In vitro antiproliferative activity against human DU-145 prostate cell line; NS = Not significant. Format: functional, cell-based. In a few lines:
as §1

The subject of assay [22] is HeLa. The assay is described as follows: In vitro antiproliferative activity against human HeLa cervix cell line; NS = Not significant. Format: functional, cell-based. In a few lines:
as §1

Assay [23] has as its system SK-MEL-28. The assay is described as follows: In vitro antiproliferative activity against human MEL-28 melanoma cell line; NS = Not significant. The class given is functional, cell-based. Put shortly: as §1
For assay [24], the system named is LoVo. The assay is described as follows: In vitro antiproliferative activity against human LOVO colon cell line; NS = Not significant. Format: functional, cell-based. Put shortly:
as §1

For assay [25], the system named is K562. The assay is described as follows: In vitro antiproliferative activity against human K-562 cell line; NS = Not significant. The class given is functional, cell-based. Put shortly: as §1

The source made the active and inactive calls. The rule behind the calls is not given here.

The values that follow come from ChEMBL document CHEMBL1148478, “Benzo[f]azino[2,1-a]phthalazinium cations: novel DNA intercalating chromophores with antiproliferative activity” (2004).

With `CCOc1ccc(-c2n[n+]3c4ccccc4ccc3c3ccc4ccccc4c23)cc1`, the GI50 – broadly, the concentration that inhibits growth by half – was 2600 nM in [1]; 5400 nM in assay [2]; 2600 nM in assay [3]; 4600 nM in [4]; 5800 nM in [5]; 7400 nM in assay [6]. For the same molecule, the GI50 stood at 3900 nM in assay [8]; 6300 nM in assay [9]; 4900 nM in [10]; 6000 nM in assay [12]; 5300 nM in [13]; 6700 nM in assay [14]. In addition, the GI50 entry in assay [7] and in assay [11] was “inactive” throughout.

Regarding `Cc1cccc2c3ccc4ccccc4c3c(-c3ccccc3)n[n+]12`, the GI50 in [1] came to 1700 nM; in assay [2], 1200 nM; in assay [3], 400 nM; in assay [4] it was 3800 nM; in assay [5], 3100 nM; in [6] it was 4100 nM. Besides, the GI50 in [8] is 500 nM; in assay [15] it was 5400 nM; in [9], 3000 nM; in assay [10], 3400 nM; in assay [16] it was 2900 nM; in assay [12], 4200 nM. For the same molecule, the results for the GI50 in [13] and in [14] were 2500 nM and 1500 nM, respectively.

For `c1ccc(-c2n[n+]3ccccc3c3ccc4ccccc4c23)cc1`, the GI50 result in assay [17], in assay [18], in [19], in assay [7], in assay [20] and in assay [21] was “inactive” each time. Also, the GI50 entry in assay [22], in assay [11], in assay [23] and in assay [24] was “inactive” throughout. The concentration for 50% growth inhibition (GI50) is 100 nM in [1], 5200 nM in [3], 9700 nM in assay [8] and 7600 nM in assay [14].

In the case of `Cc1ccc2c(ccc3c4ccc5ccccc5c4c(-c4ccccc4)n[n+]23)c1`, the GI50 entry in assay [17] was “inactive”. Also, the GI50 in assay [1] came to 500 nM; in assay [2], 400 nM; in assay [3] it was 200 nM; in assay [4], 500 nM; in assay [5] it was 500 nM; in assay [8], 500 nM. Besides, the GI50 was determined as 3600 nM in [15]; 400 nM in assay [9]; 700 nM in assay [10]; 1800 nM in assay [16]; 600 nM in [12]; 500 nM in [13]. In assay [14], this molecule returned a GI50 of 200 nM.

Take `Cc1cc[n+]2nc(-c3ccccc3)c3c4ccccc4ccc3c2c1`: the GI50 entry in assay [17], in assay [25], in [18], in [19], in assay [7] and in assay [20] was “inactive” throughout. The GI50 result in [21], in [22], in [11] and in assay [24] was “inactive” in each case. For the same molecule, the GI50 worked out at 6500 nM in assay [1], 4000 nM in assay [3], 4600 nM in [8] and 8400 nM in assay [13].

As for `COc1cccc2c1C(=O)c1c(O)c3c(c(O)c1C2=O)C[C@@](O)(C(=O)CO)C[C@@H]3O[C@H]1C[C@H](N)[C@H](O)[C@H](C)O1` [DOXORUBICIN], the GI50 is 4400 nM in assay [1]; 3100 nM in assay [2]; 20 nM in assay [3]; 10 nM in assay [4]; 20 nM in assay [5]; 10 nM in [6]. For the same molecule, the GI50 in assay [8] is 1100 nM; in [15], 2400 nM; in [9], 10 nM; in assay [10], 3500 nM; in assay [16] it was 2400 nM; in assay [12] it was 70 nM. The concentration for 50% growth inhibition (GI50) in assay [13] came to 3100 nM; in [14], 30 nM.

With `CCOc1ccc(-c2n[n+]3ccccc3c3ccc4ccccc4c23)cc1`, the 50% growth inhibitory concentration (GI50) in assay [1] amounted to 3800 nM; in [2], 1100 nM; in assay [3], 500 nM; in assay [4], 3100 nM; in [5], 4800 nM; in assay [6] it was 5000 nM. The GI50 in [8] came to 1200 nM; in [15], 8000 nM; in assay [9] it was 2900 nM; in assay [10], 2100 nM; in assay [16], 8600 nM; in [12], 3000 nM. Also, the GI50 in assay [13] amounted to 2600 nM; in assay [14], 1200 nM.

Consider `CCOc1ccc(-c2n[n+]3c(C)cccc3c3ccc4ccccc4c23)cc1`, for which the GI50 in assay [1] amounted to 2400 nM; in [2] it was 600 nM; in [3], 400 nM; in assay [4], 1300 nM; in assay [5], 1800 nM; in [6] it was 1400 nM. Further, the GI50 in [8] was 500 nM; in assay [15], 7000 nM; in assay [9], 1000 nM; in assay [10] it was 1000 nM; in assay [16] it was 4500 nM; in [12], 800 nM. Also, the GI50 in [13] worked out at 1200 nM; in [14] it was 600 nM.

For `CCOc1ccc(-c2n[n+]3c4ccc(C)cc4ccc3c3ccc4ccccc4c23)cc1`, the GI50 came to 400 nM in assay [1]; 200 nM in assay [2]; 70 nM in [3]; 300 nM in assay [4]; 500 nM in assay [5]; 600 nM in [6]. The GI50 in [8] came to 500 nM; in assay [9], 300 nM; in assay [10], 400 nM; in assay [16], 1700 nM; in [12], 500 nM; in [13], 400 nM. For the same molecule, in assay [14], halving of growth (GI50) required 100 nM. In addition, in [11], the GI50 entry is “inactive”.

Consider `c1ccc(-c2n[n+]3c4ccccc4ccc3c3ccc4ccccc4c23)cc1`, for which the GI50 stood at 500 nM in assay [1]; 400 nM in assay [2]; 300 nM in assay [3]; 700 nM in assay [4]; 1000 nM in assay [5]; 100 nM in assay [6]. For the same molecule, the 50% growth inhibitory concentration (GI50) is 500 nM in assay [8]; 3500 nM in assay [15]; 600 nM in assay [9]; 1300 nM in [10]; 2000 nM in [16]; 800 nM in assay [12]. For the same molecule, the figures for the GI50 in assay [13] and in assay [14] were 1000 nM and 400 nM, respectively.
